Test results reported in EPA's CvTdb concentration-time database.

Key:
Rat [1] = assay: concentration in brain after dosing; settings: 0.5 h; dosed: 2-Methyltetrahydrofuran; 40 mg/kg; iv; Female; Harlan Sprague Dawley
Rat [2] = assay: concentration in plasma after dosing; settings: 4 h; dosed: 2-Methyltetrahydrofuran; 40 mg/kg; iv; Female; Harlan Sprague Dawley
Rat [3] = assay: concentration in brain after dosing; settings: 0.2 h; dosed: 2-Methyltetrahydrofuran; 40 mg/kg; iv; Male; Harlan Sprague Dawley
Rat [4] = assay: concentration in plasma after dosing; settings: 0.75 h; dosed: 2-Methyltetrahydrofuran; 40 mg/kg; iv; Male; Harlan Sprague Dawley
Rat [5] = assay: concentration in brain after dosing; settings: 2 min; dosed: 2-Methyltetrahydrofuran; 40 mg/kg; iv; Male; Harlan Sprague Dawley
human [6] = assay: concentration in blood after dosing; negative times count back from the end of exposure; settings: dosed: trichloroethylene, 100 ppm, inhalation, person
Summary of the method: (§1)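 Sampling and analytical methods are those of each source and frequently went unreported. The concentration-versus-time and amount-versus-time points were compiled from published in vivo toxicokinetic studies and two structured collections. Most were digitised from plot screenshots with WebPlotDigitizer, with others copied from tables, in the reported units.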

human [7] = assay: concentration in expired air after dosing; settings: dosed: trichloroethylene, 100 ppm, inhalation, duration: 4 hr, person
Summary of the method: as §1

Rat [8] = assay: concentration in kidney after dosing; settings: 0.5 h; dosed: Perfluorohexanoic Acid; 80 mg/kg; oral; Female; Harlan Sprague Dawley
Rat [9] = assay: concentration in plasma after dosing; settings: dosed: Perfluorohexanoic Acid, 40 mg/kg, iv, Male, F344
Rat [10] = assay: concentration in liver after dosing; settings: 12 h; dosed: Perfluorohexanoic Acid; 80 mg/kg; oral; Male; Harlan Sprague Dawley
Rat [11] = assay: concentration in kidney after dosing; settings: 0.5 h; dosed: Perfluorohexanoic Acid; 80 mg/kg; oral; Male; Harlan Sprague Dawley
Rat [12] = assay: concentration in plasma after dosing; settings: 0.75 h; dosed: Perfluorohexanoic Acid; 40 mg/kg; iv; Male; F344
Rat [13] = assay: concentration in plasma after dosing; settings: 0.5 h; dosed: Perfluorohexanoic Acid; 80 mg/kg; oral; Male; Harlan Sprague Dawley
Rat [14] = assay: concentration in plasma after dosing; settings: 2 h; dosed: Gemfibrozil; 4.29 mg/kg; oral; Male; Sprague-Dawley
Rat [15] = assay: concentration in liver after dosing; settings: 6 h; dosed: Perfluorooctane Sulfonate; 2 mg/kg; oral; Female; Harlan Sprague Dawley
Rat [16] = assay: concentration in kidney after dosing; settings: 1848 h; dosed: Perfluorooctane Sulfonate; 2 mg/kg; oral; Female; Harlan Sprague Dawley
Rat [17] = assay: concentration in brain after dosing; settings: 24 h; dosed: Perfluorooctane Sulfonate; 2 mg/kg; oral; Female; Harlan Sprague Dawley
Rat [18] = assay: concentration in plasma after dosing; settings: dosed: Perfluorooctane Sulfonate, 2 mg/kg, iv, Male, F344
Rat [19] = assay: concentration in kidney after dosing; settings: 3360 h; dosed: Perfluorooctane Sulfonate; 20 mg/kg; oral; Male; Harlan Sprague Dawley
Rat [20] = assay: concentration in kidney after dosing; settings: 6 h; dosed: Perfluorooctane Sulfonate; 20 mg/kg; oral; Female; F344
Rat [21] = assay: concentration in liver after dosing; settings: 864 h; dosed: Perfluorooctane Sulfonate; 20 mg/kg; oral; Female; F344
Rat [22] = assay: concentration in plasma after dosing; settings: dosed: 678-39-7, 12 mg/kg, iv, Male, F344
Rat [23] = assay: concentration in brain after dosing; settings: 1 h; dosed: Fluorotelomer alcohol 8+2; 24 mg/kg; oral; Male; Harlan Sprague Dawley
Rat [24] = assay: concentration in plasma after dosing; settings: 192 h; dosed: 678-39-7; 40 mg/kg; iv; Male; F344
Rat [25] = assay: concentration in plasma after dosing; settings: 3 h; dosed: Fluorotelomer alcohol 8+2; 12 mg/kg; oral; Male; Harlan Sprague Dawley
Rat [26] = assay: concentration in plasma after dosing; settings: dosed: 678-39-7, 12 mg/kg, iv, Male, F344; remark: listed apart in the source
Rat [27] = assay: concentration in plasma after dosing; settings: dosed: Fluorotelomer alcohol 8+2, 12 mg/kg, oral, Male, Harlan Sprague Dawley
Rat [28] = assay: concentration in brain after dosing; settings: 6 h; dosed: Fluorotelomer alcohol 8+2; 80 mg/kg; oral; Female; Harlan Sprague Dawley
Rat [29] = assay: concentration in brain after dosing; settings: 12 h; dosed: Fluorotelomer alcohol 8+2; 80 mg/kg; oral; Female; Harlan Sprague Dawley

CC1CCCO1 (centres undefined) [2-Methyltetrahydrofuran]
Settings	concentration in brain [ng/mL]	concentration in plasma [ng/mL]
Rat [1]	12700	–
Rat [2]	–	186
Rat [3]	25500	–
Rat [4]	–	23700
Rat [5]	34000	–

ClC=C(Cl)Cl [trichloroethylene]
human [6]
Settings	concentration in blood [ng/mL]
0 h, duration: 6 hr	1310
0.2145 h, duration: 4 hr	2070
0.2337 h, duration: 4 hr	1290
0.4864 h, duration: 4 hr	1450
0.9849 h, duration: 4 hr	714
0.9924 h, duration: 4 hr	513
1.967 h, duration: 4 hr	333
1.979 h, duration: 4 hr	268
3.961 h, duration: 4 hr	170
18 h, duration: 6 hr	1100
22 s, duration: 4 hr	1870
24 h, duration: 6 hr	562
29.5 min, duration: 4 hr	851
42 h, duration: 6 hr	1490
48 h, duration: 6 hr	1230
66 h, duration: 6 hr	2060
72 h, duration: 6 hr	1320
90 h, duration: 6 hr	1660
96 h, duration: 6 hr	1370
160 h, duration: 6 hr	921

concentration in blood [ng/mL], human [6], during exposure
Settings	-6 h	-3.502 h	-3.499 h	-3.014 h	-3.003 h	-2.006 h	-1.997 h	-1.011 h	-1.009 h
duration: 4 hr	–	1670	881	1250	2120	2530	1520	1690	2830
duration: 6 hr	11.9	–	–	–	–	–	–	–	–

human [7]
Settings	concentration in expired air [ppm]
0.2144 h	4.28
0.5331 h	2.8
1.023 h	1.97
2.042 h	1.38
4.039 h	0.761
5.983 h	0.736
7.98 h	0.579
10.1 h	0.488

O=C(O)C(F)(F)C(F)(F)C(F)(F)C(F)(F)C(F)(F)F [Perfluorohexanoic Acid]
Settings	concentration in kidney [ng/g]	concentration in liver [ng/g]	concentration in plasma [ng/mL]
Rat [8]	48100	–	–
Rat [10]	–	2130	–
Rat [11]	69600	–	–
Rat [12]	–	–	15200
Rat [13]	–	–	105000

Rat [9]
Settings	concentration in plasma [ng/mL]
0.25 h	19100
6 h	2380

Cc1ccc(C)c(OCCCC(C)(C)C(=O)O)c1 [Gemfibrozil]
Settings	concentration in plasma [ng/mL]
Rat [14]	74.1

O=S(=O)([O-])C(F)(F)C(F)(F)C(F)(F)C(F)(F)C(F)(F)C(F)(F)C(F)(F)C(F)(F)F [Perfluorooctane Sulfonate]
Settings	concentration in brain [ng/g]	concentration in kidney [ng/g]	concentration in liver [ng/g]
Rat [15]	–	–	25400
Rat [16]	–	2750	–
Rat [17]	757	–	–
Rat [19]	–	13900	–
Rat [20]	–	152000	–
Rat [21]	–	–	71400

Rat [18]
Settings	concentration in plasma [ng/mL]
12 h	4880
864 h	2120

O=C(O)CCC(F)(F)C(F)(F)C(F)(F)C(F)(F)C(F)(F)C(F)(F)C(F)(F)F [Fluorotelomer acid 7+3]
concentration in plasma [ng/mL]
Settings	0.75 h	1 h	6 h	12 h
Rat [22]	–	601	432	–
Rat [26]	365	–	–	74.1
Rat [27]	313	–	–	197

Settings	concentration in brain [ng/g]	concentration in plasma [ng/mL]
Rat [23]	128	–
Rat [24]	–	49.7
Rat [25]	–	866
Rat [28]	1040	–
Rat [29]	432	–
